# Data as given in paper PMC8994735 (Targeted Oncology, 2021).
# Entries after “also recorded” stand apart in the source; their conditions may differ.
# Legend:
# Format in all cases: in vivo, human
# [1] = Plasma pharmacokinetics; details: for AUC / Cmax / half-life / Tmax: human, oral; for Cmax: Mean Cmax
# [2] = test system: advanced nonhematologic malignancies; assay: Antitumor activity: disease response by RECIST v1.1
# Summary of the method: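 Oral dosing once daily (2, 3 or 4 mg) or once weekly (20 or 30 mg) in 28-day cycles. Treatment lasted up to 12 months or until progression, unacceptable toxicity or consent withdrawal. Response was assessed by RECIST v1.1 in the safety analysis set (patients receiving ≥ 1 dose). Analysis was descriptive, with no formal hypothesis testing.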
# [3] = test system: East Asian patients with advanced nonhematologic malignancies; assay: Dose-limiting toxicities and MTD/RP2D determination
# Summary of the method: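 Standard 3 + 3 escalation with planned levels of 2 and 4 mg once daily and 20 and 30 mg once weekly, oral, in 28-day cycles; intermediate doses and expansion to 12 patients were permitted. DLTs were assessed in cycle 1 and covered grade ≥ 3 nonhematologic toxicity (with specified exceptions), defined hematologic events, and < 75% of planned doses given. Evaluable patients received ≥ 75% of planned doses (21 once daily, three once weekly).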
structure (smiles),measurement,setting,value
CC(C)n1nc(-c2ccc3oc(N)nc3c2)c2c(N)ncnc21 [sapanisertib],Accumulation in plasma,"[1]; QD or QW, any dose level",did not accumulate in plasma to any appreciable extent
same,Dose dependence of plasma exposure (AUC and Cmax),[1]; across all doses,"increased linearly across all doses; also recorded: generally linear, dose-dependent"
same,Time at which peak plasma concentrations were achieved post-dose,"[1]; cycle 1 day 1, single dose, both QD and QW arm",0.5 to 2.0 h
same,Geometric mean accumulation ratio of AUC168,"[1]; cycle 1 day 15, 20 mg QW",1.14
same,Geometric mean accumulation ratio of Cmax,"[1]; cycle 1 day 15, 20 mg QW",0.72
same,Geometric mean accumulation ratio of AUC168,"[1]; cycle 1 day 15, 30 mg QW",1.47
same,Geometric mean accumulation ratio of Cmax,"[1]; cycle 1 day 15, 30 mg QW",1.36
same,Time at which peak plasma concentrations were achieved post-dose,"[1]; cycle 1 day 15, QD arm",0.5 to 3.0 h
same,Time at which peak plasma concentrations were achieved post-dose,"[1]; cycle 1 day 15, QW arm",0.5 to 4.1 h
same,Geometric mean accumulation ratio of Cmax,"[1]; cycle 1 day 15, across all QD dose levels",0.93–1.30
same,AUC,"[1]; plasma, Mean AUC24, cycle 1 day 15, QD dosing",237 to 366 ng·h/mL
same,AUC,"[1]; plasma, Mean AUC from 0–24 h (AUC24), cycle 1 day 1, across QD doses",138 to 315 ng·h/mL
same,Cmax,"[1]; plasma, cycle 1 day 1, across all QD doses",23.9 to 56.9 ng/mL
same,Cmax,"[1]; plasma, cycle 1 day 15, across all QD doses",33.4 to 57.2 ng/mL
same,half-life,"[1]; plasma, Mean plasma elimination half-life, cycle 1 day 1, across all QD doses",6 to 6.8 h
same,half-life,"[1]; plasma, Mean plasma elimination half-life, cycle 1 day 15, across all QD doses",5.24 to 9.2 h
same,Tmax,"[1]; plasma, Median Tmax, cycle 1 day 1, across all QD doses",0.5 to 1 h
same,Tmax,"[1]; plasma, Median Tmax, cycle 1 day 15, across all QD doses",1 to 1.5 h
same,half-life,"[1]; plasma, T1/2, overall, as summarised in the abstract",5.9 to 7.6 h
same,Tmax,"[1]; plasma, Tmax, across all doses in both arms",0.5 to 2.6 h
same,"Cmax, mean (sd)","[1]; plasma, cycle 1 day 15, QW dose escalation 20 mg, n 3",207.5 ng/mL
same,Best overall response of progressive disease,[2]; QD arm,45%
same,"Clinical benefit rate (CR, PR, or SD of any duration)",[2]; QD arm,45%
same,Discontinuation due to progressive disease,[2]; QD arm,64%
same,Best overall response of progressive disease,[2]; QW arm,33%
same,"Clinical benefit rate (CR, PR, or SD of any duration)",[2]; QW arm,67%
same,Discontinuation due to progressive disease,[2]; QW arm,67%
same,Patients with stable disease for ≥ 6 months,[2]; all cohorts,Three
same,Complete response (CR) or partial response (PR),[2]; either treatment arm,No patients
same,Anti-tumor effect,"[2]; heavily pretreated patients, across dosing schedules",Moderate anti-tumor effects and a favorable safety profile were observed with sapanisertib in this heavily pretreated patient population
same,DLT of grade 3 stomatitis,[3]; 4 mg QD cohort,2 n
same,Dose-limiting toxicities (patients experiencing DLTs),"[3]; 4 mg QD cohort, cycle 1",three
same,DLTs,[3]; 20 mg QW dose level,no patients experienced DLTs
same,DLTs,[3]; 30 mg QW dose level,no patients experienced DLTs
same,Maximum tolerated dose (MTD),"[3]; QD dosing, East Asian patients",3 mg
same,Recommended phase 2 dose (RP2D),"[3]; QD dosing, East Asian patients",3 mg
same,Recommended phase 2 dose (RP2D),"[3]; QW dosing, East Asian patients",30 mg
